High-throughput results from PubChem BioAssay.
M4 PAM: human M4 muscarinic receptor positive allosteric modulators, primary screen, CHO-K1 cells, Fluo-8 calcium fluorescence; Muscarinic acetylcholine receptor M4 (Homo sapiens), P08173; CHO-K1 hM4/Gqi5, ACh EC20; 0% = ACh EC20, 100% = maximal ACh; activation, % at 3 µM; 360,000 compounds, 0.4% hits; AID 624126, 2012;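 active means activation above its plate's cutoff, the mean activation of sample wells plus 3 SD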
M4 antag: human M4 muscarinic receptor antagonists, primary screen, CHO cells, Fluo-8 calcium fluorescence; Muscarinic acetylcholine receptor M4 (Homo sapiens), P08173; CHO-hM4 cells, ACh EC80; inhibition, % at 3 µM; 360,000 compounds, 0.73% hits; AID 624125, 2012;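 active means inhibition above its plate's cutoff, the mean inhibition of sample wells plus 3 SD, cut at about 27% in these data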;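 further: 0% = acetylcholine EC80 with DMSO and 100% = DMSO without agonist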
TAAR1 antag: human TAAR1 antagonists, primary screen, Fluo-8 calcium fluorescence, CHO RD-HGA16 cells | inhibition, % at 3 µM | antagonist | AID 624466, 2012 | Trace amine-associated receptor 1 (Homo sapiens), Q96RJ0 | 360,000 compounds, 1.5% hits;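 active means inhibition above a per-plate cutoff, the mean inhibition of test compounds on that plate plus 3 SD, cut at about 49% in these data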;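 further: 0% = DMSO plus EC80 beta-PEA response and 100% = DMSO alone without agonist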
Target sequence (Q96RJ0 whole entry, looked up): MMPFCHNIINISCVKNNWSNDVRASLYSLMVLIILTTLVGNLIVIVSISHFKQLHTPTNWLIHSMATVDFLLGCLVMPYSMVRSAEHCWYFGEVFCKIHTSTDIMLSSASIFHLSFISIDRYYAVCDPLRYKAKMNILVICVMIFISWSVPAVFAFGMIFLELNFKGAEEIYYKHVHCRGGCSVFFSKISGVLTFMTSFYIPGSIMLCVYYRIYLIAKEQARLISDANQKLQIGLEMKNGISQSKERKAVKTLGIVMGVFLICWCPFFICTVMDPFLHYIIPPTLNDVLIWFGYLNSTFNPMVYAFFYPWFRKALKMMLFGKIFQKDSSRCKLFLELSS
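Assay system: CHO-derived RD-HGA16 cells stably expressing human TAAR1 plus Gα16. Timing: 140 s kinetic read after compound, 140 s after agonist. Technique: kinetic Fluo-8 calcium fluorescence measurement. Measure: % inhibition of agonist calcium response.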
M4 ag: human M4 muscarinic receptor agonists, primary screen, CHO-K1 cells, Fluo-8 calcium fluorescence | Muscarinic acetylcholine receptor M4 (Homo sapiens), P08173 | CHO-K1 hM4/Gqi5; vehicle 0%, full acetylcholine response 100% | activation, % at 3 µM | 360,000 compounds, 0.14% hits | AID 624127, 2012;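 active means activation above the run mean over all test wells plus 3 SD, cut at about 32% in these data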;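 further: peak over basal fluorescence ratio per well then scaled between controls; 0% = DMSO wells and 100% = acetylcholine at EC100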
TAAR1 agonist: human TAAR1 agonists, primary screen, Fluo-8 calcium fluorescence, CHO RD-HGA16 cells; vehicle wells 0%, saturating PEA agonist 100%; activation, % at 3 µM; 360,000 compounds, 0.99% hits;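 active means activation above the mean activation of all test compounds in the run plus 3 SD, cut at about 38% in these data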
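System: CHO-derived RD-HGA16 cells with stable Gα16 and human TAAR1. Times: 17-24 h plating, Fluo-8 75 min 37 °C, 30 min RT. Measured by: calcium-sensitive Fluo-8 signal, excitation 470-495, emission 515-575 nm. Read-out basis: % activation relative to PEA EC100 response. Control set: DMSO and PEA EC100. Repeats: no replicates (n 1).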
nonsel antag count: nonselective antagonists in TAAR1 counter-screen cells, counter-screen for hTAAR1 antagonist project, cell-based, fluorescence, calcium | shares compounds with TAAR1 antag | counterscreen cell line, antagonist mode | inhibition, % at 3 µM | 2,400 compounds, 77% hits | AID 651780, 2012; in the data active means inhibition above about 22%;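 further: CHO-Ga16 host cells stimulated with ATP at an EC80 level; 0% = agonist EC80 plus vehicle and 100% = vehicle without agonist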
TAAR1 ant conf: human TAAR1 antagonists, retest of hits, confirmation, cell-based, fluorescence; TAAR1-expressing cells, fluorescence antagonist read-out; inhibition, % at 3 µM; shares compounds with TAAR1 antag; 2,400 compounds, 40% hits; in the data active means inhibition above about 49%;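 further: CHO-Ga16 host cells challenged with agonist PEA near its EC80; 0% = agonist at EC80 plus vehicle and 100% = vehicle with no agonist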
Ga16 nonsel ag: calcium activation in Ga16-expressing cells, counter-screen for TAAR1 antagonist project, cell-based, fluorescence; shares compounds with TAAR1 antag; agonist counterscreen; activation, % at 3 µM; 2,400 compounds, 18% hits; AID 651953, 2012; in the data active means activation above about 12%;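 further: 0% = vehicle wells and 100% = saturating stimulus response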
TAAR1 ag counter: TAAR1 activation by candidate antagonists – cell-based, fluorescence, counter-screen for TAAR1 antagonist project; hTAAR1 cell line, agonist mode; activation, % at 3 µM; 2,400 compounds, 2% hits; shares compounds with TAAR1 antag; in the data active means activation above about 37%;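 further: CHO cells stably expressing TAAR1 with calcium dye readout; 0% = DMSO vehicle and 100% = full agonist response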
* marks the source's active call; other numbers are inactive results; nt = no result given. Sampled rows, rich in hits. Any-hit rate of the full collection: about 3%.

SMILES	M4 PAM	M4 antag	TAAR1 antag	M4 ag	TAAR1 agonist	nonsel antag count	TAAR1 ant conf	Ga16 nonsel ag	TAAR1 ag counter
CNC(=O)C[C@H]1C(=O)N(CCc2ccccc2)C[C@@H]1CSC	5	-10	-21	0	10	nt	nt	nt	nt
COC(=O)C1=C(C)N(Cc2ccc(Br)cc2)C(=S)NC1c1ccc(OC)cc1 (stereo unspecified)	nt	nt	26	nt	-1	nt	nt	nt	nt
COc1ccc(/C=C/C(=O)Nc2ccc(C)c(S(=O)(=O)N3CCOCC3)c2)cc1	-8	1	65*	28	19	31*	45	13*	10
CC[C@H](C)C(C(=O)N1CCN(C(=O)OC(C)(C)C)CC1)n1cc(C(Cc2ccc(O)cc2)NC(=O)OC(C)(C)C)nn1 (stereo partly specified)	-11	2	56*	23	22	30*	48	7	8
CC1(C)CC(C(CCN(Cc2ccccc2)C(=O)c2ccco2)c2ccc(F)cc2)CCO1 (stereo unspecified)	-18	27*	73*	8	5	41*	54*	6	0
O=C(CCCN1C(=O)/C(=C/c2ccccc2OC(F)F)SC1=S)Nc1cccnc1	1	3	42	10	1	nt	nt	nt	nt
N#Cc1ccc(-c2csc(NC(=O)/C=C/c3cccs3)n2)cc1	0	-8	61*	4	3	40*	52*	9	4
Cc1cc(C)n(-c2nc(NC(C)(C)C)nc(NC(C)(C)C)n2)n1	-3	0	-4	0	4	nt	nt	nt	nt
Cc1nn(-c2ccccc2)c(N2CCCC2)c1/C=N/n1cnc2scc(-c3ccccc3)c2c1=O	-5	10	54*	1	5	28*	39	3	2
Cc1ccc2c(c1)C(=O)C(=O)N2Cc1ccc(Cl)cc1	-4	1	55*	8	9	21	28	4	-1
CCC(C(=O)Nc1ccc(C)cc1)c1ccccc1 (stereo unspecified)	-5	6	-10	1	3	nt	nt	nt	nt
Cc1cc(Nc2cccc(F)c2)nc(NCc2ccccc2)n1	-9	20	7	11	29	nt	nt	nt	nt
COC(=O)[C@]1(CC(C)C)NC=C(C(=O)c2ccccc2)[C@@H]1c1cccc(C(F)(F)F)c1	nt	nt	-10	nt	-2	nt	nt	nt	nt
Cc1ccc(S(=O)(=O)NC(CC(C)C)C(=O)Oc2ccc3c4c(c(=O)oc3c2)CCC4)cc1 (stereo unspecified)	-22	25	67*	12	10	26*	45	6	4
COc1cc(C(=O)NCCOc2cccc3cccnc23)cc(OC)c1OC	15	-16	74*	1	20	34*	55*	11	12
COc1cccc(NC(=O)N2CCN(c3nc(-c4cccc(OC)c4)cs3)CC2)c1	-34	6	73*	12	3	35*	43	7	1
C[C@@H](NC(=O)c1nc[nH]c1C(=O)N[C@@H](CCCCNC(=O)OC(C)(C)C)C(=O)OC(C)(C)C)c1ccccc1	-7	4	50*	7	15	20	37	4	15
COCc1cc(N2CCN(C(=O)OC(C)(C)C)C[C@H]2C)ccc1N1CCS(=O)(=O)CC1	nt	nt	9	nt	2	nt	nt	nt	nt
